Columns and labels:
[1] = biological target: T1, Prostaglandin G/H synthase 1 (Homo sapiens, UniProt P23219); experiment: Inhibition of human Prostaglandin G/H synthase 1 at 0.1 ug/mL expressed as mean percent inhibition of control PGE-2 production
Outline: (§1)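 Human COX-1 and COX-2 genes expressed in a baculovirus system; microsomes prepared from High Five insect cells and used as the enzyme source. Activity read as PGE2 production. Each dose run in duplicate wells within each experiment, and values given as mean percent inhibition of control PGE2.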

[2] = biological target: T1, Prostaglandin G/H synthase 1; experiment: Inhibition of human Prostaglandin G/H synthase 1 at 1 ug/mL expressed as mean percent inhibition of control PGE-2 production; outline: as §1
[3] = biological target: T1, Prostaglandin G/H synthase 1; experiment: Inhibition of human Prostaglandin G/H synthase 1 at 10 ug/mL expressed as mean percent inhibition of control PGE-2 production; outline: as §1

T1 sequence (P23219 whole entry): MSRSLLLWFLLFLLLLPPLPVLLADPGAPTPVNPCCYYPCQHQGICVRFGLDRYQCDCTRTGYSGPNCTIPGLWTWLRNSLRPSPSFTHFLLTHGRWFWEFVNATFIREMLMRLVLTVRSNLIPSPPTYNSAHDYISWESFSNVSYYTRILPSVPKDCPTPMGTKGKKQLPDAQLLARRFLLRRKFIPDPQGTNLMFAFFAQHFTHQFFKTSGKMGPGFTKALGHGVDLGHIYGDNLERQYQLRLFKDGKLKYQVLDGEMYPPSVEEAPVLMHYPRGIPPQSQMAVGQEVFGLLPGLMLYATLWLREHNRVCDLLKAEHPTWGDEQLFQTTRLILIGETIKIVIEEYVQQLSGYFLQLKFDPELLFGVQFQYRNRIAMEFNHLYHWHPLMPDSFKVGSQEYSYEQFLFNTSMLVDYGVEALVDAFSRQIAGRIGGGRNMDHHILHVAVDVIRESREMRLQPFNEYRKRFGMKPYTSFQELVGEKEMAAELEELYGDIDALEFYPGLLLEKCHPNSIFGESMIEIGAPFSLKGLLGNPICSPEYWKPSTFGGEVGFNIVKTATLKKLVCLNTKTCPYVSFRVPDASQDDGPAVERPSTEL

inhibition [1] [%]	inhibition [2] [%]	inhibition [3] [%]	SMILES
9	13	14	COc1ccc2c(c1)C(O)=C(C(=O)Nc1ccc(Cl)cc1)N(C)S2(=O)=O
11	21	18	Cc1cnc(NC(=O)C2=C(O)c3cc(Cl)ccc3SC2)s1
10	17	53	CN1C(O)=C(C(=O)Nc2ccccn2)c2ccccc2S1(=O)=O
6	55	97	CN1C(C(=O)Nc2ncc(-c3ccccc3)s2)=C(O)c2ccccc2S1(=O)=O
6	41	84	O=C(Nc1cccc(Cl)c1)C1=C(O)c2ccccc2S(=O)(=O)C1
3	39	98	O=C(Nc1ccc(Cl)cc1Cl)C1=C(O)N(Cc2ccccc2)S(=O)(=O)c2ccc(F)cc21
0	14	24	Cc1ccc2c(c1)C(O)=C(C(=O)Nc1ncc(C)s1)N(C)S2(=O)=O
63	98	97	Cc1ccc2c(c1)S(=O)(=O)N(C)C(O)=C2C(=O)Nc1ccccc1Cl
27	89	100	CN1C(O)=C(C(=O)Nc2ccc(Br)cc2)c2ccc(Cl)cc2S1(=O)=O
7	41	45	CN1C(O)=C(C(=O)Nc2ccccn2)c2ccc(Cl)cc2S1(=O)=O
1	22	66	Cc1nc(NC(=O)C2=C(O)c3ccccc3S(=O)(=O)N2C)sc1C
15	10	12	CC1Sc2ccc(Cl)cc2C(O)=C1C(=O)Nc1cccc(Cl)c1 (configuration not stated)
5	5	-7	Cc1coc(NC(=O)C2=C(O)c3ccccc3S(=O)(=O)N2C)n1
23	44	95	Cc1cnc(NC(=O)C2=C(O)N(C)S(=O)(=O)c3ccc(Cl)cc32)s1
19	55	98	CN1C(O)=C(C(=O)Nc2ccc(Cl)cc2Cl)c2c(ccc(Cl)c2Cl)S1(=O)=O
18	76	98	CN1C(O)=C(C(=O)Nc2nccs2)c2cc(Cl)ccc2S1(=O)=O
33	97	97	CN1C(O)=C(C(=O)Nc2ccc(Br)cc2)c2cc(Cl)ccc2S1(=O)=O
40	72	90	Cc1ccc2c(c1)/C(=C(\O)Nc1ccccc1)C(=O)N(C)C2=O
-10	64	94	O=C(Nc1cccc(Cl)c1)C1=C(O)c2cc(Cl)ccc2S(=O)(=O)C1
-8	15	3	COc1ccc2c(c1)S(=O)(=O)N(C)C(C(=O)Nc1ccccc1)=C2O
65	92	100	CN1C(O)=C(C(=O)Nc2ccccc2)c2ccccc2S1(=O)=O
31	68	93	Cc1cnc(NC(=O)C2=C(O)c3sc(C)cc3S(=O)(=O)N2C)s1
2	11	37	Cn1c(C(=O)Nc2nccs2)c(O)c2ccccc2c1=O
0	17	76	O=C(Nc1cccc(Cl)c1)C1=C(O)c2cc(Cl)ccc2[S+]([O-])C1 (configuration not stated)
9	31	93	CN1C(C(=O)Nc2ccccc2)=C(O)c2c(c3ccccc3n2C)S1(=O)=O

inhibition [1] [%]	inhibition [2] [%]	inhibition [3] [%]	SMILES
40	94	100	CN1C(O)=C(C(=O)Nc2ccc(Cl)cc2Cl)c2cc(F)ccc2S1(=O)=O
18	54	72	CN1C(O)=C(C(=O)Nc2ccccc2)c2c(ccc3ccccc23)S1(=O)=O
-8	16	26	CN1C(C(=O)Nc2ccccc2)=C(O)c2ccccc2S1(=O)=O
11	26	62	Cc1cnc(NC(=O)C2=C(O)c3cc(Cl)ccc3S(=O)(=O)N2C)s1
-9	0	5	CCn1c2c(c3ccccc31)S(=O)(=O)N(C)C(C(=O)Nc1ccccc1)=C2O
-2	9	44	COc1ccc2c(c1)S(=O)(=O)N(C)C(C(=O)Nc1ccccn1)=C2O
15	16	17	CN1C(C(=O)Nc2ccccc2)=C(O)c2cc(Cl)ccc2S1(=O)=O
-7	10	35	CN1C(C(=O)Nc2ccccn2)=C(O)c2ccccc2S1(=O)=O
4	64	88	CN1C(C(=O)Nc2ccccc2)=C(O)c2ccc3ccccc3c2S1(=O)=O
3	33	86	COc1ccc2c(c1)c1c(n2C)C(O)=C(C(=O)Nc2nccs2)N(C)S1(=O)=O
13	3	24	CN1C(C(=O)c2c[nH]c3ccccc23)=C(O)c2ccccc2S1(=O)=O
32	57	91	CN1C(O)=C(C(=O)Nc2ccc(Cl)cc2Cl)c2sc(Cl)cc2S1(=O)=O
78	96	100	Cc1cc2c(s1)S(=O)(=O)N(C)C(C(=O)Nc1ccccc1F)=C2O
-3	1	44	CCCc1csc(NC(=O)C2=C(O)c3ccccc3S(=O)(=O)N2C)n1
14	18	41	Cc1cnc(NC(=O)C2=C(O)c3ccccc3S(=O)(=O)N2)s1
31	26	54	O=C(Nc1cccc(Cl)c1)C1=C(O)c2cc(Cl)ccc2SC1
0	11	27	CN1C(C(=O)Nc2ccccn2)=C(O)c2cc(F)ccc2S1(=O)=O
13	42	78	CN1C(=O)/C(=C(/O)Nc2ccccc2)c2cc(Cl)ccc2C1=O
2	28	28	Cc1ccc2c(c1)S(=O)(=O)N(C)C(C(=O)Nc1ccccc1)=C2O
-4	23	30	CCc1cnc(NC(=O)C2=C(O)c3ccccc3S(=O)(=O)N2C)s1
80	100	100	Cc1cnc(NC(=O)C2=C(O)c3ccc4ccccc4c3S(=O)(=O)N2C)s1
30	52	51	Cc1ccc2c(c1)/C(=C(\O)Nc1ncc(C)s1)C(=O)N(C)C2=O
1	32	97	Cc1cnc(NC(=O)C2=C(O)c3c(c4ccccc4n3C)S(=O)(=O)N2C)s1
18	29	45	Cc1ccc2c(c1)S(=O)(=O)N(C)C(C(=O)Nc1ccccn1)=C2O
